Screening data (PubChem)
Sampled rows, rich in hits. Any-hit rate of the full collection: about 4.6%.
Rtt109 Vps75: blocks Candida albicans Rtt109/Vps75 acetyltransferase activity. 330,000 compounds, 0.16% hits. inhibition, % at 34.9 µM. purified Rtt109/Vps75, ThioGlo CoA-SH fluorescence, 4 h. Q5AAJ8;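 active = inhibition of at least 50% in every replicate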
M18AAP inhibitor: blocks P. falciparum M18 aspartyl aminopeptidase; inhibition, % at 7.35 µM; 290,000 compounds, 1.2% hits; recombinant PfM18AAP, H-Glu-NHMec fluorogenic cleavage;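 active = inhibition above the campaign mean inhibition over all tested compounds plus 3 SD, cut at about 28% in these data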;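 also: 0% = plate median of test compound wells and 100% = 2 mM ZnCl2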
UCH37 inh: inhibitors of human deubiquitinating enzyme UCH37; Q9Y5K5; purified proteasome/UCH37, Ub-AMC cleavage fluorescence; inhibition, % (no concentration beside the values); 330,000 compounds, 0.33% hits;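 active = mean inhibition over replicate wells above about 20%, limit read from the data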;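 also: 0% = compound-free wells with enzyme and 100% = wells lacking proteasome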
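Material: human UCH37 enzyme supplied as purified proteasome complex / Amount: 0.15 nM proteasome as dispensed / Buffer or medium: pH 7.4 Tris-HCl (50 mM) with ovalbumin, ATP-MgCl2, DTT / Times: preincubation 30 min, reaction 25 min, room temperature / Technique: AMC fluorescence from Ub-AMC cleavage, excitation 355 nm, emission 460 nm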
HDAC3 inhib: inhibitors of human histone deacetylase 3; O15379; recombinant HDAC3, fluorogenic peptide/trypsin coupled, fluorescence; inhibition, % at 8.3 µM; 320,000 compounds, 0.15% hits; AID 2718; in the data active = inhibition above about 26%, passing the limit was not always enough
Target sequence (O15379 whole entry, looked up): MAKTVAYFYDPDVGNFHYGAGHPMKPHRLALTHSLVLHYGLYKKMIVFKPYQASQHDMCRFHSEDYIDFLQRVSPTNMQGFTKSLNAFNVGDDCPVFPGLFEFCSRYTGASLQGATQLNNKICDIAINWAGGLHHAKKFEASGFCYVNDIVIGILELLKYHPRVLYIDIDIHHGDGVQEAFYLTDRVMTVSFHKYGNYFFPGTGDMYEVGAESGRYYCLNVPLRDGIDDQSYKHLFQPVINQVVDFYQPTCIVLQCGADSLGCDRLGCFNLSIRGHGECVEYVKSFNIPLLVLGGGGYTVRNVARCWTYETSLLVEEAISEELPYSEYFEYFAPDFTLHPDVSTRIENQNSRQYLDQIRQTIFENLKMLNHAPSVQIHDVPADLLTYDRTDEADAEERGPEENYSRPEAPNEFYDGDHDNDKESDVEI
ALR inh: human ALR oxidase inhibition via reduced H2O2; 290,000 compounds, 3.8% hits; purified ALR, DTT oxidation, H2O2 HRP-luminol luminescence; inhibition, % (concentration not given with the values); P55789; AID 485317;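 active = mean replicate inhibition above about 79%, with every replicate also reaching it, limit read from the data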
FAS-TE inh: blocks the thioesterase domain of human fatty acid synthase; inhibition, % at 15 µM; P49327; AID 602261; 360,000 compounds, 0.67% hits; recombinant FAS-TE, OMFH fluorogenic substrate, fluorescence endpoint;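 active = compounds whose normalised, plate-corrected inhibition of enzyme fluorescence in the single-dose primary screen is 50% or more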;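 also: 0% = DMSO with enzyme and 100% = substrate without enzyme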
Starred values were filed as active, the others as inactive; / = no result given.

SMILES	Rtt109 Vps75	M18AAP inhibitor	UCH37 inh	HDAC3 inhib	ALR inh	FAS-TE inh
COc1ccc(N2Nc3n[nH]c(N)c3N2)cc1	-3	6	10	6	99*	-14
COc1ccc(C)cc1NC(=S)NNC(=O)c1ccccc1Cl	0	-2	2	1	77*	-7
CCCC(=O)Nc1ccc(N2CCCCC2)cc1	-2	2	1	6	82*	-3
Clc1cccc(C=NNc2ncnc3ccccc23)c1	/	/	7	/	/	/
COc1cc(C=NNC(=O)CCn2cnc(-c3ccccc3)c2-c2ccccc2)ccc1O	/	/	4	/	/	/
Cc1cccc(C(=O)Nc2cccc(C(=O)NN=Cc3cccc(C)n3)c2)c1	/	/	1	/	/	/
O=C(CSc1ncnc2[nH]ncc12)Nc1cccc(Oc2ccccc2)c1	19	-5	-1	-1	98*	-30
Cc1ccc(CN(C(=O)c2ccccc2C)C2CCS(=O)(=O)C2)o1 (stereo unspecified)	72*	0	1	-1	0	-4
CCCCCCCCCCCCCCCC[n+]1ccc(/C=N/O)cc1	-6	-5	/	9	-2	-156
CC(CC(=O)NC(C)(C)C)=NNC(=O)COc1ccc(C)cc1Br	/	/	2	/	/	/
CCOC(=O)c1c(NC(=O)C2C3C=CC(C3)C2C(=O)O)sc2c1CCCC2 (stereo unspecified)	22	9	-5	-5	20	-1
Cc1cc(NC(=O)C2CCCN(S(=O)(=O)c3cnc[nH]3)C2)ccc1Br (stereo unspecified)	2	6	10	10	93*	-36
COc1ccc(C2=Nn3c([n+](C)c4ccccc43)SC2)cc1	1	3	12	31*	67	1
COc1cc(C2NC(=S)NC(C)=C2C(=O)OC(C)C)ccc1OC(C)C (stereo unspecified)	3	-2	2	8	96*	-4
O=C(NN=Cc1cc(Br)c(Br)o1)c1cncc(Br)c1	/	/	6	/	/	/
CN1C(c2ccc(F)cc2)=CS/C1=C(/C#N)c1nnc(N2CCOCC2)n1-c1ccccc1	/	0	-5	10	98*	0
Cc1ccsc1/C=N/N1CCN(c2ccccn2)CC1	-6	6	/	3	99*	5
Cc1c(C(=O)NNC(=S)Nc2cccc(Cl)c2)nnn1-c1ccccc1	-8	9	3	6	91*	-6
Oc1ccc(-c2nc3ccccc3s2)cc1	8	-8	-60	-81	90*	1
CC1(C)CC(=O)C2=C(C1)Oc1nc3ccccc3cc1C2C(C#N)C#N (stereo unspecified)	9	-5	6	-4	80*	0
COCCNC(=S)N(c1ccccc1)C(C)C	-2	4	4	-1	50	-2
O=C(NN=C/C(Br)=C\c1ccccc1)c1ccco1	/	/	7	/	/	/
CCNC(=O)Oc1ccc(-c2csnn2)cc1	9	2	4	4	99*	-4
COCC(C)N=C1NN=C(c2ccc(NC(C)=O)cc2)CS1 (stereo unspecified)	-1	13	6	8	98*	-4
CN=Cc1sc2ccccc2c1O	-7	15	3	-1	47	-6
SMILES	Rtt109 Vps75	M18AAP inhibitor	UCH37 inh	HDAC3 inhib	ALR inh	FAS-TE inh
CCOc1cc(/C=N\NC(=O)c2ccc(NC(=O)C(C)(C)C)cc2)ccc1OC(=O)c1cccc(C)c1	-1	-8	/	18	-13	24
COc1cc(C2Nc3ccc4ncccc4c3C3=C2C(=O)CC(C)(C)C3)cc(OC)c1O (stereo unspecified)	14	8	2	5	6	-5
Cc1cccc2nc(-c3ccco3)c(Nc3ccc4c(c3)OCO4)n12	11	15	-41	-1	99*	10
CN(C)c1ccc(/C=C2\SC(N3CCCCC3)=NC2=O)cc1	-8	4	13	2	99*	-11
Cc1nc2ccccn2c1C(=O)NNC(=S)Nc1ccc(Cl)cc1	-2	11	3	0	87*	-8
Cc1cc2n(n1)C(c1ccccc1)Nc1ccccc1-2 (stereo unspecified)	-2	-8	-30	0	91*	5
Nc1cccc(/C=C/c2ccncc2)c1	4	0	3	-5	99*	-4
CC1(C)CC(=O)CC(=NNC(=O)c2cccs2)C1	/	/	6	/	/	/
Cc1c(C(=O)Nc2ccc(S(=O)(=O)N(C)C3CCN(C)CC3)cc2)oc2c(Cl)cccc12	66*	/	2	2	13	-1
CC(=NO)c1cccc(N2Cc3ccccc3C2)c1	/	/	2	/	/	/
